From publication PMC12166256 (Clinical Pharmacology and Therapeutics, 2025)

Test: MAD study: safety and tolerability
Type: in vivo, human
In short: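 Healthy males aged 18–55 with BMI 18–30 kg/m² were followed through dosing and a 6–8-day follow-up. Checks: physical examination, clinical laboratory tests, vital signs and 12-lead ECG, with adverse events coded in MedDRA. Events of special interest: ALT ≥2×ULN, QTcF ≥500 ms, Grade ≥2 photosensitivity, symptomatic overdose. Treatment-emergent events were summarised descriptively by organ class, preferred term and dose level for all exposed participants.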

CN1C(=O)c2cccc(OC(F)F)c2[C@H]2C[C@@H]1c1nc3ccc(-c4cnc(C5(N)CCC5)nc4)cc3n12 [Balinatunfib]
1: Diarrhea TEAE, events (MAD 200 mg BID, N = 8) | Dysgeusia TEAE, events (MAD 200 mg BID, N = 8) | Gastrointestinal disorders TEAE, events (MAD 200 mg BID, N = 8) | General disorders and administration site conditions TEAE, events (MAD 200 mg BID, N = 8) | Medical device site reaction TEAE, events (MAD 200 mg BID, N = 8) | Nervous system disorders TEAE, events (MAD 200 mg BID, N = 8) | Abdominal pain TEAE, events (MAD 300 mg BID, N = 8) | Alanine aminotransferase increased TEAE, events (MAD 300 mg BID, N = 8) | Constipation TEAE, events (MAD 300 mg BID, N = 8) | Investigations TEAE, events (MAD 300 mg BID, N = 8)
four: PCSA QTcF increase from baseline ]30-60] msec, participants n/N1 (MAD 300 mg BID) | participants with AESIs (ALT increase) (MAD, all balinatunfib groups)
0 n (%): Alanine aminotransferase increased TEAE, participants (MAD 200 mg BID, N = 8) | Constipation TEAE, participants (MAD 200 mg BID, N = 8) | Headache TEAE, participants (MAD 200 mg BID, N = 8) | Injury, poisoning, and procedural complications TEAE, participants (MAD 200 mg BID, N = 8) | Investigations TEAE, participants (MAD 200 mg BID, N = 8) | Musculoskeletal and connective tissue disorders TEAE, participants (MAD 200 mg BID, N = 8) | Neck pain TEAE, participants (MAD 200 mg BID, N = 8) | Oropharyngeal pain TEAE, participants (MAD 200 mg BID, N = 8) | Reproductive system and breast disorders TEAE, participants (MAD 200 mg BID, N = 8) | Sneezing TEAE, participants (MAD 200 mg BID, N = 8) | Testicular mass TEAE, participants (MAD 200 mg BID, N = 8) | Wound TEAE, participants (MAD 200 mg BID, N = 8) | Diarrhea TEAE, participants (MAD 300 mg BID, N = 8) | Dry skin TEAE, participants (MAD 300 mg BID, N = 8) | Dysgeusia TEAE, participants (MAD 300 mg BID, N = 8) | General disorders and administration site conditions TEAE, participants (MAD 300 mg BID, N = 8) | Headache TEAE, participants (MAD 300 mg BID, N = 8) | Injury, poisoning, and procedural complications TEAE, participants (MAD 300 mg BID, N = 8) | Medical device site reaction TEAE, participants (MAD 300 mg BID, N = 8) | Musculoskeletal and connective tissue disorders TEAE, participants (MAD 300 mg BID, N = 8) | Nasal dryness TEAE, participants (MAD 300 mg BID, N = 8) | Neck pain TEAE, participants (MAD 300 mg BID, N = 8) | Nervous system disorders TEAE, participants (MAD 300 mg BID, N = 8) | Oropharyngeal pain TEAE, participants (MAD 300 mg BID, N = 8) | Reproductive system and breast disorders TEAE, participants (MAD 300 mg BID, N = 8) | Respiratory, thoracic, and mediastinal disorders TEAE, participants (MAD 300 mg BID, N = 8) | Skin and subcutaneous tissue disorders TEAE, participants (MAD 300 mg BID, N = 8) | Sneezing TEAE, participants (MAD 300 mg BID, N = 8) | Testicular mass TEAE, participants (MAD 300 mg BID, N = 8) | Wound TEAE, participants (MAD 300 mg BID, N = 8)
7: Any event TEAE, events (MAD 200 mg BID, N = 8)
1 (12.5) n (%): Diarrhea TEAE, participants (MAD 200 mg BID, N = 8) | Dysgeusia TEAE, participants (MAD 200 mg BID, N = 8) | Gastrointestinal disorders TEAE, participants (MAD 200 mg BID, N = 8) | General disorders and administration site conditions TEAE, participants (MAD 200 mg BID, N = 8) | Medical device site reaction TEAE, participants (MAD 200 mg BID, N = 8) | Nervous system disorders TEAE, participants (MAD 200 mg BID, N = 8) | Abdominal pain TEAE, participants (MAD 300 mg BID, N = 8) | Alanine aminotransferase increased TEAE, participants (MAD 300 mg BID, N = 8) | Constipation TEAE, participants (MAD 300 mg BID, N = 8) | Gastrointestinal disorders TEAE, participants (MAD 300 mg BID, N = 8) | Investigations TEAE, participants (MAD 300 mg BID, N = 8)
181 IU/L: ALT in the participant with ALT > 3 ULN (MAD 300 mg BID, Day 18, 4 days after the last dose)
well tolerated: tolerability (all repeated oral doses (100–600 mg total daily dose, 14 days))
2: Dry skin TEAE, events (MAD 200 mg BID, N = 8) | Nasal dryness TEAE, events (MAD 200 mg BID, N = 8) | Respiratory, thoracic, and mediastinal disorders TEAE, events (MAD 200 mg BID, N = 8) | Skin and subcutaneous tissue disorders TEAE, events (MAD 200 mg BID, N = 8) | Gastrointestinal disorders TEAE, events (MAD 300 mg BID, N = 8)
0: Alanine aminotransferase increased TEAE, events (MAD 200 mg BID, N = 8) | Constipation TEAE, events (MAD 200 mg BID, N = 8) | Headache TEAE, events (MAD 200 mg BID, N = 8) | Injury, poisoning, and procedural complications TEAE, events (MAD 200 mg BID, N = 8) | Investigations TEAE, events (MAD 200 mg BID, N = 8) | Musculoskeletal and connective tissue disorders TEAE, events (MAD 200 mg BID, N = 8) | Neck pain TEAE, events (MAD 200 mg BID, N = 8) | Oropharyngeal pain TEAE, events (MAD 200 mg BID, N = 8) | Reproductive system and breast disorders TEAE, events (MAD 200 mg BID, N = 8) | Sneezing TEAE, events (MAD 200 mg BID, N = 8) | Testicular mass TEAE, events (MAD 200 mg BID, N = 8) | Wound TEAE, events (MAD 200 mg BID, N = 8) | Diarrhea TEAE, events (MAD 300 mg BID, N = 8) | Dry skin TEAE, events (MAD 300 mg BID, N = 8) | Dysgeusia TEAE, events (MAD 300 mg BID, N = 8) | General disorders and administration site conditions TEAE, events (MAD 300 mg BID, N = 8) | Headache TEAE, events (MAD 300 mg BID, N = 8) | Injury, poisoning, and procedural complications TEAE, events (MAD 300 mg BID, N = 8) | Medical device site reaction TEAE, events (MAD 300 mg BID, N = 8) | Musculoskeletal and connective tissue disorders TEAE, events (MAD 300 mg BID, N = 8) | Nasal dryness TEAE, events (MAD 300 mg BID, N = 8) | Neck pain TEAE, events (MAD 300 mg BID, N = 8) | Nervous system disorders TEAE, events (MAD 300 mg BID, N = 8) | Oropharyngeal pain TEAE, events (MAD 300 mg BID, N = 8) | Reproductive system and breast disorders TEAE, events (MAD 300 mg BID, N = 8) | Respiratory, thoracic, and mediastinal disorders TEAE, events (MAD 300 mg BID, N = 8) | Skin and subcutaneous tissue disorders TEAE, events (MAD 300 mg BID, N = 8) | Sneezing TEAE, events (MAD 300 mg BID, N = 8) | Testicular mass TEAE, events (MAD 300 mg BID, N = 8) | Wound TEAE, events (MAD 300 mg BID, N = 8)
4 (50.0) n (%): Any event TEAE, participants (MAD 200 mg BID, N = 8)
2 (25.0) n (%): Dry skin TEAE, participants (MAD 200 mg BID, N = 8) | Nasal dryness TEAE, participants (MAD 200 mg BID, N = 8) | Respiratory, thoracic, and mediastinal disorders TEAE, participants (MAD 200 mg BID, N = 8) | Skin and subcutaneous tissue disorders TEAE, participants (MAD 200 mg BID, N = 8) | Any event TEAE, participants (MAD 300 mg BID, N = 8)
37.5%: participants with at least one TEAE (MAD, all balinatunfib groups (12/32))
3: Any event TEAE, events (MAD 300 mg BID, N = 8)
